Source: PubChem BioAssay (several laboratories)
The list is not random: actives were taken first. Their share in the collection is about 1.3%.
CHT allo act: allosterically activates the human high affinity choline transporter | Q9GZV3 | CHT-expressing cells, membrane potential dye, choline EC20; active compounds read high; LV-AA mutant CHT in HEK293 cells | B-score at 10 µM | 310,000 tested, 0.49% active | AID 488977;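 active means initial fluorescence not abnormally high and integrated response B-score, plate-corrected, over 3 SD above library mean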
proCasp3 act: activates human procaspase-3. activation, % at 8.5 µM. recombinant procaspase-3 D3A, Ac-DEVD-pNA absorbance 405 nm. P42574. AID 463141. 330,000 tested, 0.11% active;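 active means activation above the mean of all tested compounds plus 3 SD, cut at about 21% in these data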;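 further: 0% = DMSO alone and 100% = DMSO wells spiked with extra 5 µM PC-3 D3A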
Target sequence (P42574 whole entry D9A/D28A/D175A): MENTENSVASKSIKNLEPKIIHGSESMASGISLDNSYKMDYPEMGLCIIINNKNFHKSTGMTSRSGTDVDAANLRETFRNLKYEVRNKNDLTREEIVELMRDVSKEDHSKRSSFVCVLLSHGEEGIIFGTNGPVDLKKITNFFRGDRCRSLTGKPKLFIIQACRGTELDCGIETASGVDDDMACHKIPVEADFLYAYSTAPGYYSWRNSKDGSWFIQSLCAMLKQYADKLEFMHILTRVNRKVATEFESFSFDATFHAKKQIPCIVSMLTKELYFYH
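Test system: Procaspase-3 D3A mutant; medium: Zinc-free HEPES/NaCl buffer with 0.01% Triton X-100 at pH 7.4; reagent: DEVD-pNA substrate; doses: one concentration, 8.5 µM nominal, 0.8% DMSO; times: 1 h preincubation plus 2 h reaction at 25 °C; signal: Epi-absorbance at 405 nm of released p-nitroaniline, 0 and 120 min; replicates: singlicate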
procasp7 counter: counter-screen for procaspase-3 activators: activators of human procaspase-7. recombinant procaspase-7, Ac-DEVD-pNA absorbance 405 nm; D23A/D198A/D206A triple mutant, cannot self-cleave; scale: DMSO 0, 5 µM enzyme 100. activation, % at 8.5 µM. 330,000 tested, 0.093% active. AID 463210;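 active means percent activation above the screen-wide mean plus 3 SD, cut at about 25% in these data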
Target sequence (P55210 whole entry D23A/D198A/D206A): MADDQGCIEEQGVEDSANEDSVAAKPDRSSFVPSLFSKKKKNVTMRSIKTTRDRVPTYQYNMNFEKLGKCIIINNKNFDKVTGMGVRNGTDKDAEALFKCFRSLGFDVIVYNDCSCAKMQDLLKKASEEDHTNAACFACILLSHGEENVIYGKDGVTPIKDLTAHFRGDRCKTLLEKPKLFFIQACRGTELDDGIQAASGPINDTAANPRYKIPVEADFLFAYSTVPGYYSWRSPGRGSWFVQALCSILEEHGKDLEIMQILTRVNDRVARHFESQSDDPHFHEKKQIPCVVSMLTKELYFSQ
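Assay system: Uncleavable procaspase-7 mutant enzyme / Input: 2 µM procaspase-7 mutant as dispensed / Dosing: single nominal 8.5 µM compound dose, 0.8% DMSO final / Timing: 1 h enzyme–compound preincubation and 2 h substrate reaction, both 25 °C / Detection: p-Nitroaniline absorbance at 405 nm, read at 0 and 120 min / Replication: singlicate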
CHT inh: human CHT choline transport inhibition; Q9GZV3; B-score at 10 µM; 310,000 tested, 0.86% active; CHT-expressing cells, membrane potential dye, choline response; active compounds read low; AID 488975;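 active means B-score over 3 SD under the library average, and starting fluorescence ratio not unusually high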;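 further: choline stimulus applied at its EC90 after an EC20 pre-addition; B-score computed on integrated fluorescence ratio after choline addition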
CHT block conf: human CHT inhibition, confirmatory screen; shares compounds with CHT inh; CHT-expressing cells, choline membrane potential dye; LV-to-AA substituted CHT, HEK293 cells; CHT activity remaining % of control (active compounds read low), % at 10 µM; 2,400 tested, 70% active; AID 493221;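 active means choline transporter activity left, mean of duplicates at 10 µM, below buffer-only control mean minus 3 SD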;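 further: depolarization triggered by choline at its EC90 following an EC20 pre-addition; 0% = hemicholinium-3 full block and 100% = buffer-only control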
HEK293 CHT ctr: activity in parental HEK293 cells lacking CHT; shares compounds with CHT inh; AID 493222; membrane potential ratio readout (active if shifted either direction beyond buffer ±3SD; no single direction) at 10 µM; 2,400 tested, 4% active; membrane potential dye, choline response; active = decrease or increase beyond buffer ±3SD;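 further: parental cells lack the transporter so any hit is non-specific; ratio is peak minus trough fluorescence over baseline after EC90 choline challenge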
* = called active by the depositor.

For COc1cc2c(cc1OC)CN(C(=O)CN1CCN(S(=O)(=O)c3ccccc3Br)CC1)CC2 the results were CHT allo act inactive, proCasp3 act 1.2, procasp7 counter 3.9 and CHT inh inactive.
Screening CCNC(=O)C1(c2ccccc2)CCCC1 returned CHT allo act inactive, proCasp3 act 0.4, procasp7 counter -3.9, CHT inh -6.83*, CHT block conf inactive and HEK293 CHT ctr inactive.
For COc1cccc(OCCn2cc(C(C)=O)c3ccccc32)c1 the results were CHT allo act inactive, proCasp3 act 0.5, procasp7 counter -5.0 and CHT inh inactive.
CC(=O)c1c(C)[nH]c(C(=O)CN2C(=O)NC(C)(CCC(C)C)C2=O)c1C (stereo unspecified) was read as CHT allo act inactive, proCasp3 act 14.6, procasp7 counter 3.9 and CHT inh inactive.
For COc1ccc(C(=O)Nc2ccc(S(=O)(=O)Nc3cnc4ccccc4n3)cc2)cc1 the results were CHT allo act inactive, proCasp3 act -0.9, procasp7 counter -8.1 and CHT inh inactive.
For O=C(C1CCN(S(=O)(=O)c2cnc[nH]2)CC1)N(CCc1ccccc1)Cc1ccccc1 the results were CHT allo act inactive, proCasp3 act 4.1, procasp7 counter 3.2 and CHT inh inactive.
COc1ccc(C)cc1N1CC(C(=O)Nc2ccccc2C(=O)NC2CC2)CC1=O (stereo unspecified) was read as proCasp3 act -1.2 and procasp7 counter -2.3.
For Cn1c(-c2ccccc2)cnc1NCc1ccccc1 the results were CHT allo act inactive, proCasp3 act -0.5, procasp7 counter 6.8, CHT inh -7.19*, CHT block conf 45.6%* and HEK293 CHT ctr inactive.
For NC1CCN(c2nc3c(cc2F)c(=O)c(C(=O)O)cn3-c2ccc(F)cc2F)C1 (stereo unspecified) the results were CHT allo act inactive, proCasp3 act 6.9, procasp7 counter -4.1 and CHT inh inactive.
For COCc1cc(N2CCCCC2)nc(-c2ccccc2)n1 the results were CHT allo act inactive, proCasp3 act 4.6, procasp7 counter 2.9 and CHT inh inactive.
For CCOC(=O)CC1(CC(=O)OCC)NC(=O)c2c(C)sc(C(=O)OCC)c2N1 the results were CHT allo act inactive, proCasp3 act -1.4, procasp7 counter 1.7, CHT inh -5.13*, CHT block conf 38.3%* and HEK293 CHT ctr inactive.
COc1ccc(C(CCNC(C)c2ccccc2)C(C)C)cc1 (stereo unspecified) was read as CHT allo act inactive, proCasp3 act -2.5, procasp7 counter -0.3 and CHT inh inactive.
`Cc1ccc([C@H]2C(C(=O)O)=CC[C@@H](c3ccc(C)cc3)N2S(=O)(=O)c2ccc(C)cc2)cc1` gave proCasp3 act 0.2 and procasp7 counter -4.3.
`COc1ccc(CN2CCNC(=O)C2CC(=O)NCCC2=CCCCC2)cc1OC` (stereo unspecified) gave CHT allo act inactive, proCasp3 act -1.0, procasp7 counter -1.0 and CHT inh inactive.
Screening O=C(CCC1CCCC1)NCCS(=O)(=O)N1CCN(c2ccc(F)cc2)CC1 returned CHT allo act inactive, proCasp3 act 2.8, procasp7 counter -1.9, CHT inh -5.16*, CHT block conf inactive and HEK293 CHT ctr inactive.
For C/C(=N\N=C(N)N)c1ccc(Cl)cc1Cl the results were CHT allo act inactive, proCasp3 act 2.9, procasp7 counter 0.5, CHT inh -7.47*, CHT block conf 15.8%* and HEK293 CHT ctr inactive.
`NC(=O)CC(NC(=O)c1cccc(Br)c1)c1ccc(N2CCCCCC2)c([N+](=O)[O-])c1` (stereo unspecified) gave CHT allo act inactive, proCasp3 act 12.1, procasp7 counter 1.1 and CHT inh inactive.
For COc1ccc(CNC(=O)CCn2c(C)csc2=O)cc1 the results were proCasp3 act 8.0 and procasp7 counter 5.5.
Screening N#Cc1ccccc1NS(=O)(=O)c1cc2c3c(c1)CCN3C(=O)CC2 returned CHT allo act inactive, proCasp3 act 6.9, procasp7 counter 2.2 and CHT inh inactive.
For CCn1c(-c2ccccc2)csc1=Nc1ccc(O)cc1 the results were CHT allo act inactive, proCasp3 act -12.9, procasp7 counter -1.0 and CHT inh inactive.
`Cc1cc(Cl)c(S(=O)(=O)N2CCCC2)cc1OCC(=O)NC1CCCCC1` gave CHT allo act inactive, proCasp3 act 0.7, procasp7 counter 1.8, CHT inh -5.16*, CHT block conf 57.3%* and HEK293 CHT ctr inactive.
Screening CC(=O)Nc1ccc(Oc2ncccn2)c(Cl)c1 returned CHT allo act inactive, proCasp3 act 3.6, procasp7 counter -0.7, CHT inh -5.63*, CHT block conf inactive and HEK293 CHT ctr inactive.
For O=C(COC(=O)[C@@H]1CC(O)CN1S(=O)(=O)c1ccc(Cl)cc1)NC(=O)NCc1ccccc1 (stereo partly specified) the results were CHT allo act inactive, proCasp3 act 3.2, procasp7 counter 3.0 and CHT inh inactive.
COc1cccc(OCCSc2nnc3sc4ccccc4n23)c1 was read as CHT allo act inactive, proCasp3 act 2.5, procasp7 counter 7.4, CHT inh -8.7*, CHT block conf inactive and HEK293 CHT ctr inactive.
For CCN(CC)C(=O)N1CCN(S(=O)(=O)c2ccc(C)c(C)c2)CC1 the results were CHT allo act inactive, proCasp3 act -0.2, procasp7 counter 4.2, CHT inh -7.36*, CHT block conf 36.5%* and HEK293 CHT ctr inactive.
`O=C1NC(=O)/C(=C/c2ccc(-c3cc(C(=O)O)ccc3Cl)o2)S1` gave CHT allo act inactive, proCasp3 act -2.7, procasp7 counter -3.3 and CHT inh inactive.
`CCN(CC)CCCCCCCCOC(=O)c1cc(OC)c(OC)c(OC)c1` gave CHT allo act inactive, proCasp3 act 0.6, procasp7 counter -0.6, CHT inh -5.37*, CHT block conf 19.8%* and HEK293 CHT ctr inactive.
`O=C(CN1C(=O)/C(=C\c2ccccc2Cl)Oc2ccccc21)NCc1cccnc1` gave CHT allo act inactive, proCasp3 act -0.2, procasp7 counter 13.9 and CHT inh inactive.
